Shown are actives, neighbours in structure and some others; about 3.1% of the full set was active somewhere.
NS3 helicase inh = HCV NS3 helicase inhibition; 290,000 compounds, 0.56% hits; AID 1800; inhibition, % at 10.9 µM; NS3 helicase DNA unwinding, Cy5 molecular beacon fluorescence;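 active = inhibition above the mean of all tested compounds plus 3 SD, set per campaign, cut at about 35% in these data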;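 note: 0% = DMSO wells and 100% = thioflavine S control wells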
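Assay system – hepatitis C virus NS3 helicase domain fragment enzyme · Buffer or medium – MOPS pH 6.5, MgCl2, DTT, Tween20, BSA · Reagent – Cy5/quencher beacon DNA duplex and ATP to start · Compound – single 10.9 µM dose · Timing – 1 h at 25 °C · Technique – Cy5 beacon fluorescence read at start and 1 h · Measure – % inhibition of unwinding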
IMP-1 inh-1 = blocks Pseudomonas aeruginosa IMP-1 metallo-beta-lactamase; purified IMP-1, nitrocefin hydrolysis, epi-absorbance fluorescence; 290,000 compounds, 0.45% hits; AID 1556; inhibition, % at 5.6 µM;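 active = inhibition above the mean plus 3 SD of all compounds in the same screening run, cut at about 4.5% in these data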;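 note: 0% = IMP-1 with DMSO and 100% = DMSO wells lacking enzyme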
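Assay system: purified recombinant IMP-1 beta-lactamase. Input: IMP-1 0.2 nM before substrate addition. Buffer or medium: Zinc- and detergent-supplemented HEPES buffer, pH 7.1. Schedule: 25 °C, 15 min preincubation, 25 min reaction. Signal: Epi-absorbance fluorescence, 480 nm excitation, 530 nm emission. Evaluation: percent inhibition from optical density relative to buffer-blank wells.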
HCV core dimer = blocks dimerization of HCV core protein; TR-FRET GST/Flag-core106 dimerization, 1536-well; inhibition, % at 5 µM; 300,000 compounds, 0.33% hits;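 active = inhibition above the mean of all tested compounds plus 3 SD, set per screening campaign, cut at about 45% in these data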
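Assay system: Tagged HCV core106 pair (GST and Flag) | Buffer or medium: KF-containing HEPES buffer, pH 7.45, DTT, CHAPS, BSA | Also added: Eu donor and XL665 acceptor anti-tag antibodies | Dosing: One concentration, 5 µM, in 0.5% DMSO | Timing: 4 h at 22.5 °C | Technique: TR-FRET 671 and 617 nm emission | Repeats: Singlicate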
SUMO HTRF inh = inhibitors of human SUMOylation (UBC9). P63279. inhibition, % at 35 µM. HTRF SUMOylation assay, SAE1/SAE2 + UBC9, in vitro. 290,000 compounds, 0.36% hits; in the data active = inhibition above about 50%, passing the limit was not always enough
Target sequence (P63279 whole entry, looked up): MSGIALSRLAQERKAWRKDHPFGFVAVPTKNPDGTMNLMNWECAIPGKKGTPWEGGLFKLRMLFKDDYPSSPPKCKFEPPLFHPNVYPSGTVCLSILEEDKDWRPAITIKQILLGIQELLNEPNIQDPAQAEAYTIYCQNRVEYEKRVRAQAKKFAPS
PHOSPHO1 inh = blocks human PHOSPHO1 phosphatase activity; recombinant PHOSPHO1, absorbance phosphatase assay; inhibition, % at 13.3 µM; 290,000 compounds, 1.1% hits; AID 1565; in the data active = inhibition above about 60%
Target sequence (Q8TCT1 whole entry, looked up): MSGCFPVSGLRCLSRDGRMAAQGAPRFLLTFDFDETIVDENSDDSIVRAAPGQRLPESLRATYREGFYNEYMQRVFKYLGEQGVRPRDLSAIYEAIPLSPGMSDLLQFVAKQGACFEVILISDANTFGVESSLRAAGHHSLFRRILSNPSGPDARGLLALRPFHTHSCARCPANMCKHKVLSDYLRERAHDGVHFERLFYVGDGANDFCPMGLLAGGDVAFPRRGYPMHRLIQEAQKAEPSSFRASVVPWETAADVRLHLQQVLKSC
VIM-2 inhibitor = inhibitors of Pseudomonas aeruginosa VIM-2 metallo-beta-lactamase. inhibition, % at 5.6 µM. purified VIM-2, nitrocefin hydrolysis, epi-absorbance fluorescence. 290,000 compounds, 0.89% hits;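 active = inhibition above the mean of all tested compounds plus 3 SD, cutoff set per screening run, cut at about 7.5% in these data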;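 note: red hydrolysis product quenches plate fluorescence so inhibitors raise well fluorescence; 0% = enzyme with DMSO and 100% = DMSO without enzyme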
IMP-1 inh-2 = IMP-1 inhibition, counter-screen for VIM-2 inhibitors | shares compounds with VIM-2 inhibitor | purified IMP-1, nitrocefin hydrolysis, epi-absorbance fluorescence | inhibition, % at 5.6 µM | 1,300 tested, under 10 active | AID 1856; call rule not given here;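 note: 0% = enzyme with vehicle and 100% = vehicle without enzyme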
VIM-2 FRET inh = VIM-2 FRET inhibition, artifact counter-screen; shares compounds with VIM-2 inhibitor; purified VIM-2, CCF2 FRET substrate hydrolysis; inhibition, % at 5.6 µM; 1,300 compounds, 23% hits; AID 1857;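 active = inhibition above the mean of all tested compounds plus 3 SD, cut at about 19% in these data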;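 note: 0% = VIM-2 plus DMSO and 100% = no enzyme wells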
TEM-1 counter = blocks E. coli TEM-1 beta-lactamase in VIM-2 selectivity screen; AID 1866; 1,300 compounds, 3% hits; Purified TEM-1, nitrocefin hydrolysis, epi-absorbance fluorescence; inhibition, % at 5.6 µM; shares compounds with VIM-2 inhibitor;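 active = inhibition above that campaign's mean inhibition plus 3 SD, cut at about 0.46% in these data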;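 note: 0% = TEM-1 with DMSO and 100% = TEM-1 with 100 µM potassium clavulanate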
Target sequence (P62593 whole entry, looked up): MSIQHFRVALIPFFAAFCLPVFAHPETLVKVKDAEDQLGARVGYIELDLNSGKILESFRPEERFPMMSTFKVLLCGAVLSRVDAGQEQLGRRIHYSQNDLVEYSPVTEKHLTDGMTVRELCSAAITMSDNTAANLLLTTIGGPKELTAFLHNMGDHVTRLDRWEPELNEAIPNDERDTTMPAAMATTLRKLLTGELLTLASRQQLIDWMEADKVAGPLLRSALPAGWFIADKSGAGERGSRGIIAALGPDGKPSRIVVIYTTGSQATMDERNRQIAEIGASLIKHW
VIM-2 inh conf = confirmation of P. aeruginosa VIM-2 metallo-beta-lactamase inhibitors | inhibition, % at 5.6 µM | shares compounds with VIM-2 inhibitor | purified VIM-2, nitrocefin hydrolysis, epi-absorbance | 1,300 compounds, 96% hits;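 active = inhibition of the VIM-2 beta-lactamase enzyme above about 11% from the earlier first-round screen, limit read from the data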;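 note: 0% = VIM-2 with DMSO and 100% = buffer wells without enzyme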
* hit, by the source's call; / = no result given.

SMILES	NS3 helicase inh	IMP-1 inh-1	HCV core dimer	SUMO HTRF inh	PHOSPHO1 inh	VIM-2 inhibitor	IMP-1 inh-2	VIM-2 FRET inh	TEM-1 counter	VIM-2 inh conf
Cn1nc(-c2ccc(N3CCN(CCO)CC3)c([N+](=O)[O-])c2)c2ccccc2c1=O	0.8	-3.0	-7.6	2.5	3.4	81.6*	-2.6	-1.1	-7.3	88.7*
CN1CCN(c2nc(-c3ccccc3Cl)nc3ccccc23)CC1	-2.5	-2.9	/	21.1	27.3	-1.2	/	/	/	/
COC(=O)CSc1nc(N)c(C#N)c(-c2ccc(O)cc2)c1C#N	-3.7	-1.4	2.1	36.6	36.8	18.4*	-2.6	-0.2	-7.4	35.8*
Cc1c(OCc2ccc(C(=O)O)o2)ccc2c3c(c(=O)oc12)CCC3	9.8	-0.5	5.8	22.3	0.6	6.2	/	/	/	/
CCc1cc(=O)oc2cc(OCC(=O)NCCCn3ccnc3)c(Cl)cc12	8.2	-1.2	-1.7	1.9	6.7	23.6*	-2.7	-6.6	-5.2	34.6*
Cc1nn2c3ccccc3nc2c2ccccc12	1.8	-1.4	0.3	19.4	-9.2	13.3*	-3.1	-9.7	-2.7	27.2*
CCCCN(C)C(=O)c1cc2c(Cl)nc3ccccc3c2s1	-3.8	-2.1	-0.2	-23.4	46.6	13.1*	-3.2	2.5	-3.9	19.2*
CCOC(=O)N=S(N)(=O)c1ccccc1 (stereo unspecified)	-1.7	-1.8	-0.8	-5.2	-5.8	23.1*	-1.9	51.0*	-5.0	33.9*
COCCNCC(=O)Nc1nc(C)cs1	4.5	-4.6	/	26.7	24.9	-6.2	/	/	/	/
Cc1nc(-c2ccccn2)nc(SCC(=O)c2ccc(F)cc2)c1Cl	-2.8	-5.7	5.6	2.6	32.2	50.0*	-4.6	-24.3	-5.9	67.4*
C=C1CSc2nc(=O)c3c(C)c(C)sc3n21	1.2	2.0	/	8.8	5.0	19.8*	-3.2	0.7	-6.2	32.3*
CCCN(CCC)CCCNc1ccc2nnc(-c3ccc(F)cc3)n2n1	19.2	-3.3	-0.9	-0.4	42.3	18.4*	-2.9	-0.2	-5.6	21.7*
CC1CCN(CCCNC(=O)c2n[nH]c(=O)c3ccccc23)CC1	-3.8	-3.7	0.0	7.7	29.8	-0.8	/	/	/	/
O=C(COc1cc2oc(=O)c3c(c2cc1Cl)CCC3)NCCCn1ccnc1	3.6	-1.6	8.6	-8.7	42.2	29.5*	-2.2	-5.0	-6.1	44.1*
CCCCN1CNC(=S)N(c2ccccc2OCC)C1	-1.8	-0.5	-6.1	-6.0	9.0	2.6	/	/	/	/
Cc1cccnc1CN1CCN(C(=O)c2cc(COc3ccc4ncccc4c3)on2)CC1	0.7	-3.1	-1.9	7.4	39.7	47.8*	-3.4	-20.5	-3.8	63.8*
C=C(C)CNC(=S)N/N=C(\C)c1ccc(-n2ccnc2)cc1	-6.7	-4.6	-5.8	2.4	32.6	78.9*	-2.8	-8.2	-9.4	87.7*
C=CCn1c2ccccc2c2nnc(SCCN3CCCCC3)nc21	-8.4	-1.7	4.3	11.8	-18.6	18.5*	-3.5	4.1	-7.6	22.4*
COc1ccccc1NC(=O)CSc1nc2c(sc3ccccc32)c(=O)n1CCN(C)C	-17.0	-0.6	1.7	16.8	-12.2	3.3	/	/	/	/
Cc1c(Cl)cn2c(=O)cc(CN3CCN(c4ccc(F)cc4)CC3)nc2c1Cl	8.5	-0.8	19.3	-5.9	24.3	0.9	/	/	/	/
CCN(CC)CCNC(=O)c1cc2c(=O)n(C)c3ccccc3c2s1	19.2	-1.5	3.2	22.2	23.3	18.2*	-1.8	7.7	-5.9	26.1*
CC(=C/c1ccccc1)/C=N/n1c(C)n[nH]c1=S	2.6	-1.9	-4.3	-0.3	-66.7	33.0*	-2.5	61.5*	-8.0	42.1*
O=C(O)Cc1cn(Cc2ccc(F)cc2)c2ccccc12	2.3	-2.1	-0.6	16.9	-4.9	-2.2	/	/	/	/
Cc1c(OCC(=O)N2CCC[C@@H]2C(=O)O)ccc2c3c(c(=O)oc12)CCC3	24.3	-3.8	-0.3	1.0	49.9	35.5*	-3.5	50.8*	-9.7	37.2*
Cc1c(C)c2ccc(OC(C)C(=O)NCCN3CCOCC3)c(C)c2oc1=O (stereo unspecified)	3.6	-3.0	-0.6	-0.2	30.2	7.0	/	/	/	/
SMILES	NS3 helicase inh	IMP-1 inh-1	HCV core dimer	SUMO HTRF inh	PHOSPHO1 inh	VIM-2 inhibitor	IMP-1 inh-2	VIM-2 FRET inh	TEM-1 counter	VIM-2 inh conf
COc1ccc(CCNC(=O)c2cc3c(=O)n4ccccc4nc3n(CCCN3CCOCC3)c2=N)cc1OC	-2.7	0.1	-3.0	8.4	27.6	14.8*	-2.9	-9.2	-3.6	20.9*
COc1ccccc1CNS(=O)(=O)N(C)C	8.2	-3.2	0.9	21.4	26.0	-2.0	/	/	/	/
CCn1c(SCC(N)=O)nnc1-c1cc2c(C)nn(-c3ccccc3)c2s1	7.5	-4.8	3.4	4.6	38.7	14.8*	-2.6	8.6	-6.3	27.4*
Cc1cc(OCC(=O)NCCCN2CCCC2=O)c2c(C)c(C)c(=O)oc2c1	1.6	-1.4	4.4	30.4	10.3	4.9	/	/	/	/
CC1(C#CC[N+]2(C)CCCCC2)CCC2C(O1)c1ccccc1OC2(C)C (stereo unspecified)	-8.8	-3.0	-5.3	15.6	-4.6	2.3	/	/	/	/
COc1cc(/C=N/n2c(-c3ccccc3)n[nH]c2=S)cc(OC)c1O	3.0	-3.3	-6.2	-5.2	37.4	0.7	/	/	/	/
CC(NC(=O)COC(=O)COc1cccc2c1OC(C)(C)C2)c1ccccc1 (stereo unspecified)	0.5	-1.1	-0.1	8.9	27.6	0.0	/	/	/	/
Cc1ccc(NC(=O)NNC(=O)C2CC(c3cccnc3)=NO2)cc1 (stereo unspecified)	-27.1	-2.2	-4.5	-17.9	25.8	-3.7	/	/	/	/
Cc1cccc(-c2nc(CS(=O)CC(=O)NCCc3ccc(Cl)cc3)c(C)o2)c1 (stereo unspecified)	-1.8	-0.9	-1.0	-6.7	24.2	-1.5	/	/	/	/
CCSc1nc(C)nc2sc(C)c(C)c12	0.0	-1.8	-2.8	-2.2	38.3	-1.6	/	/	/	/
NS(=O)(=O)c1cnccc1NCCc1ccccc1	/	/	2.1	/	/	/	/	/	/	/
NS(=O)(=O)c1ccc(Sc2ccc3ccccc3c2)nc1	15.1	-2.1	-9.6	-13.4	31.0	-1.4	/	/	/	/
Cc1ccccc1C(=O)NC(=S)Nc1ccccc1N1CCCC1	6.6	-4.2	3.0	43.4	8.1	15.1*	-3.0	9.0	-7.6	4.8
CN1CCN(c2nc(-c3ccccc3O)nc3ccccc23)CC1	-13.1	-1.9	0.1	-5.1	34.0	13.9*	-1.8	0.0	-7.0	18.1*

High-throughput results (PubChem)
